Results taken from ChEMBL document CHEMBL4513216, “Probing the Open Global Health Chemical Diversity Library for Multistage-Active Starting Points for Next-Generation Antimalarials” (ACS Infect Dis, 2020).

Assay: Toxicity liver stage against HepG2, at 10uM
Format: cell-based
Design: test concentration 10 uM, cell line HepG2-A16-CD81EGFP
Details: human, HepG2-A16-CD81EGFP cells; read-out: INHIBITION
How it was run: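 Uninfected HepG2-A16-CD81EGFP cells, 3 × 10^3 per well, 1536-well, plated on prespotted compound at 10 μM final, parasite-free screening media added to match infected plates; puromycin 10 μM positive, DMSO 0.5% negative; run in parallel with 48 h PbLuc assay at 37 °C, 5% CO2; viability by CellTiter-Glo luminescence, normalized to controls.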

Row | SMILES | cytotoxicity at 10 µM
1 | Cn1c2ccccc2c2ncn(CCN3CCOCC3)c(=O)c21 | 15.7%
2 | Cc1c(CNCc2nn(-c3ccccc3)c3c2CCC3)cc(C#N)n1C | 13.3%
3 | CCOC(=O)CNC(=O)NCc1cc(C)n(-c2ccccc2OC)c1C | 13.3%
4 | CN(CCC(O)c1ccccc1)Cc1nc(-c2ccccc2)no1 (configuration not stated) | 7.86%
5 | CC(=O)NC1CCCc2c1[nH]c1ccc(F)cc21 (configuration not stated) | -4.41%
6 | CCCS(=O)(=O)N1C[C@@H]2COC[C@@H](Cc3nc(C)no3)[C@@H]2C1 | 6.34%
7 | CCN1C[C@H]2CCN(C(=O)c3cc[nH]n3)CC[C@H]2S1(=O)=O | 12.2%
8 | O=C(O)C1CCCN(C(=O)CCn2ccc3c(Cl)cccc32)C1 (configuration not stated) | 11%
9 | CC(C)n1[nH]c(=O)c2c1NC(=O)CSC2C1CCCCC1 (configuration not stated) | -4.56%
10 | CC(=O)Nc1nc(-c2ccc(F)cc2)c[nH]1 | 2.41%
11 | O=C(NCCN1CCOCC1)c1ccc(-n2ccc3ccccc32)s1 | -1.27%
12 | CN1CCN(c2nsc(-c3cccnc3)c2C#N)CC1 | 0.916%
13 | CCOC(=O)C1CCN(c2cc(C(=O)N3CCOCC3)nc(C)n2)CC1 | -1.07%
14 | Cc1nnc(Nc2cccc(C3CCCN(Cc4ncc[nH]4)C3)n2)s1 (configuration not stated) | -5.5%
15 | COCCN1C(=O)CO[C@H]2CN(Cc3ccccc3Cl)C[C@@H]21 | -6.55%
16 | CC(=O)N1CCC(c2cc(C(F)(F)F)nc3nccn23)CC1 | -2.11%
17 | COCCN1CCCC1c1nccnc1Nc1nccs1 (configuration not stated) | -7.55%
18 | COc1cccc(CN2CC[C@H]3[C@@H](C2)[C@H](c2ccsc2)CN3C(C)=O)c1 | -5.61%
19 | O=C(NCc1ccc(CN2CCCC2)cc1)NC1(CO)CCCC1 | -63.4%
20 | Cc1ccc(C(=O)N(C)S(C)(=O)=O)cc1Cl | -46.5%
21 | O=c1oc(-c2ccc(F)cc2)nn1CC1CCOC1 (configuration not stated) | 5.53%
22 | CC(NC(=O)N1CCCN(CC(F)F)CC1)c1ccco1 (configuration not stated) | -6.03%

Row | SMILES | cytotoxicity at 10 µM
23 | O=C(NC1CCN(C2CC2)CC1)c1cc(Cl)ccc1-n1cnnn1 | 3.43%
24 | Cc1noc(C)c1CN(C)Cc1csc(-c2ncccn2)n1 | 16.5%
25 | Cc1nccn1-c1ccc(C(C)NCCC(C)C)cc1 (configuration not stated) | 15.9%
26 | CCc1cnc(CN(C)C(C)C(=O)N2CCc3ccccc3C2)s1 (configuration not stated) | 7.2%
27 | Cc1c(NC(C)C(C)C)cccc1C(=O)NCc1ccnn1C (configuration not stated) | 57.6%
28 | Fc1ccc(CNCc2nnc3n2CC(C(F)(F)F)CC3)cc1 (configuration not stated) | 6.71%
29 | CNS(=O)(=O)c1cccc(C(C)NCc2ccc(C)c(C)c2)c1 (configuration not stated) | 3.92%
30 | CN(Cc1ccco1)Cc1ccccc1CNC(=O)c1cnccn1 | 17.1%
31 | N#Cc1cc(NC(=O)c2ccncc2)ccc1N1CCC(O)CC1 | 7.48%
32 | CN(C)CCN(Cc1ccc(C(F)(F)F)cc1)C(=O)c1cc[nH]n1 | 3.95%
33 | NS(=O)(=O)N1CCc2ccc(NC(=O)CC(F)(F)F)cc21 | 6.15%
34 | Cc1cc(=O)n2ncnc2n1CC(O)c1ccccc1 (configuration not stated) | -7.82%
35 | Cc1cn2c(n1)C(CNCc1cccc3c1OCO3)CCC2 (configuration not stated) | -0.372%
36 | CN1CCN(S(=O)(=O)c2cccc(C#N)c2)c2ccc(F)cc21 | 2.98%
37 | Cc1cc(N2CCC(NC(=O)CCC3CCCO3)CC2)nc(C)n1 (configuration not stated) | -8.21%
38 | OCc1cc2ccccc2nc1NC1CC=CC1 | -56%
39 | O=C1CCc2cc(S(=O)(=O)NC(=O)c3ccc4c(c3)COC4)ccc2N1 | 4.82%
40 | Clc1cc(Cl)cc(OCCN2CCC(n3cncn3)CC2)c1 | 10.8%
41 | CCC1CN(C)c2ccccc2CN1C(=O)Nc1ccccc1OC (configuration not stated) | -1.87%
42 | N#Cc1c(Cl)nsc1NCCCN1C(=O)COc2ccccc21 | 22.2%
43 | C=C(C)COCCNC(=O)Nc1cccc(Cn2nc(C)nc2C)c1 | 7.64%
44 | Cc1nn(C)c(Oc2cccc(F)c2)c1NC(=O)C1CCOCC1 | -3.91%

Row | SMILES | cytotoxicity at 10 µM
45 | CCN(CC)c1ccc(CNS(=O)(=O)C2CCOCC2)cc1F | -13.4%
46 | O=C(Nc1ccc(N2CCCC2)nc1)N1CCc2ccccc2C1 | -10.2%
47 | COC1COC2(CCN(C(=O)c3ccccc3F)CC2)C1 (configuration not stated) | -92.4%
48 | Cc1occc1C(=O)N1C[C@@H]2CCCO[C@@H]2[C@H](NC(=O)CC2CC2)C1 | -102%
49 | Cc1cccc(-c2nnn3c2COC(CNC(=O)N2CCCC2)C3)c1 (configuration not stated) | -94.5%
50 | Cc1nc(C(=O)N2CC[C@@]3(C[C@@H](NS(C)(=O)=O)CCO3)C2)cs1 | -66%
51 | CO[C@@H]1CCN(Cc2cccs2)[C@H]1Cc1ccncc1 | -73.4%
52 | CCC(CC)CN1CCC2(CCCN(c3ncccn3)C2)C1 (configuration not stated) | -83.5%
53 | O=C(c1ccsc1)N1CCc2ncc(Cn3cncn3)n2CC1 | -78%
54 | Cn1cc(CNCC2Cn3nnc(-c4ccccc4)c3CO2)cn1 (configuration not stated) | -4.66%
55 | NC(=O)c1ccc(-n2ccnc2-c2cccc(O)c2)cc1N1CCCC1 | 15.8%
56 | CCc1nc(C)c(C(=O)N2C[C@@H](C(=O)O)[C@H](C3CC3)C2)s1 | 3.41%
57 | CCN(Cc1ccncc1)C1CCCN(Cc2ccc(F)cc2Cl)C1 (configuration not stated) | 7.94%
58 | Cn1ccnc1C1CCN(S(=O)(=O)c2ccc3[nH]c(=O)[nH]c3c2)CC1 | 4.82%
59 | CCc1nc(CNc2nc3c(s2)c(C)nn3C)cs1 | -72%
60 | O=C(c1cc(=O)n(-c2ccccc2)[nH]1)N1CCOC(C(F)(F)F)C1 (configuration not stated) | 3.32%
61 | C/C=C(\C)CN1C[C@H](NC(=O)CCOC)[C@@H](c2ccc(C)o2)C1 | 7.06%
62 | Cc1c(C(C)NCC2CCCC2)cnn1-c1ccc(F)cc1F (configuration not stated) | 9%
63 | CN(C)c1ccc(C(=O)NCCCc2ccccn2)cn1 | -54%
64 | Cc1nc(NC2CCS(=O)(=O)CC2)cc(C2CCCNC2)n1 (configuration not stated) | -11%
65 | Cc1csc2c(N3CCNC(C(=O)Nc4ccc(F)cc4)C3)ncnc12 (configuration not stated) | 12.7%
66 | COc1cccc2c1OCC(NCc1cnn(-c3ccccc3)c1)C2 (configuration not stated) | -0.517%

Row | SMILES | cytotoxicity at 10 µM
67 | COc1coc(CN2CCCC(CCc3ccc(F)c(F)c3)C2)cc1=O (configuration not stated) | 1.95%
68 | CC(C)n1cc(C(=O)N2CCN(c3cccc(C(F)(F)F)c3)CC2)cn1 | 5.37%
69 | CN(C)Cc1ccc(C(=O)N2CCCC(COc3ccc(F)cc3)C2)o1 (configuration not stated) | -12.9%
70 | Cn1ccnc1-c1cnn(CC(=O)Nc2ccnn2C)c1 | -10.1%
71 | CN1CCCCCC1C(=O)N1CCN(c2ccccc2C#N)CC1 (configuration not stated) | -7.17%
72 | CCn1nc(C)c(CN2CCCC(c3ccc(C(=O)O)cc3)C2)c1C (configuration not stated) | -8.56%
73 | Cc1nccc(N[C@H]2CN(C(=O)CN3CCCC3=O)C[C@@H]2C(C)C)n1 | -2.14%
74 | NC(=O)c1cc2c(nc1Oc1cccc(CN3CCCC3)c1F)CCC2 | -1.47%
75 | CCc1cc(N2CCC(NC3CN4CCC3CC4)CC2)nc(N(C)C)n1 (configuration not stated) | -2.12%
76 | Cc1ccc(NC(=O)c2coc(C)n2)c(C)c1 | -4.94%
77 | Cc1cccc(C(=O)Nc2ccc(OC3CCN(C)CC3)cc2)c1 | -26.1%
78 | COc1ccc(-n2ccc(C(=O)NCCN3CCCC(C)C3)n2)cc1 (configuration not stated) | -0.0158%
79 | CC(C)c1nccn1C1CCCN(C(=O)CCc2cscn2)C1 (configuration not stated) | -7.81%
80 | CC(=O)N1CCCN(C(=O)c2ccc(=O)n(C)c2)c2ccccc21 | -10.4%
81 | CN1CCOC(CN(C(=O)CCc2cnn(C)c2)c2nccs2)C1 (configuration not stated) | -10.2%
82 | Nc1cc2c(nn1)CCN(C(=O)CCC1CCCCC1)C2 | 6.5%
83 | CCc1nc(CC(=O)N2CCCCC2Cn2cccn2)cs1 (configuration not stated) | -17.6%
84 | CC(NC(=O)NCCCN(C)S(C)(=O)=O)c1ccc(Cl)cc1 (configuration not stated) | -2.24%
85 | c1cc(CNCC2CNc3ccnn3C2)cc(N2CCOCC2)n1 (configuration not stated) | -5.13%
86 | O=C(c1ccc(Cl)o1)N1CCCC(c2cc(C(F)(F)F)[nH]n2)C1 (configuration not stated) | 2.14%
87 | CNC(=O)C1CCN(C(=O)CCn2cccn2)CC1 | -3.76%
88 | Cc1noc(C)c1C(=O)NCc1ccnc(OCC(F)(F)F)c1 | -0.421%

Row | SMILES | cytotoxicity at 10 µM
89 | CCC(CN1CCOCC1)n1cncc1-c1ccc2c(c1)CCN2CC (configuration not stated) | 14.9%
90 | COc1ccc(CN2CC[C@@H]3[C@H]2CCC(=O)N3c2cnn(C)c2)cc1 | 17.4%
91 | CCOCc1cncc2c1CCN(C(=O)c1cscn1)C2 | -107%
92 | Cn1nc(COc2cncnc2)c2c1CCN(Cc1ccco1)C2 | 9.64%
93 | Fc1cnc(N2C[C@@H]3C[C@@H](c4nc(C5CC5)cs4)O[C@@H]3C2)nc1 | 22.8%
94 | CN(Cc1ccco1)C[C@H]1OC[C@@H]2CCN(Cc3ccsc3)C[C@@H]21 | -3.2%
95 | CCOC1COC2(CCN(C(=O)c3cccc(C)n3)CC2)C1 (configuration not stated) | 6.24%
96 | COc1cccc([C@H]2CN(C(C)=O)[C@@H]3CCN(Cc4ccsc4)C[C@H]23)c1 | -9.19%
97 | COc1ccc(C[C@H]2CN(c3nnc(C)s3)CC[C@H]2OC)cc1 | 8.04%
98 | COc1ccc(CNc2c(C)nn(C(C)C)c2C)cc1OC | -38.5%
99 | CC1CCN(C(=O)[C@@H]2CC[C@@H]3[C@@H](CCN3c3ncc(F)cn3)O2)CC1 | -0.359%
100 | Cc1cccc(CO[C@@H]2CO[C@@]3(CCN(S(=O)(=O)N(C)C)C3)C2)n1 | 4.14%
101 | CCn1nnc2c1C(COCCN(C)C)CN(Cc1ccco1)C2 (configuration not stated) | 1.86%
102 | c1cc(CN2CCO[C@H]3[C@H](OCC4CCCC4)CC[C@@H]32)ccn1 | 13.9%
103 | CNC(=O)C1CCC2(CCN(c3nncs3)CC2)CO1 (configuration not stated) | 6.01%
104 | CN(C)C1CCN(C(=O)c2cc(-c3ccn(C)n3)n3ccccc23)CC1 | -117%
105 | CNC(=O)N1C[C@@H]2C[C@H](C(=O)Nc3ccccc3)[C@H](C1)O2 | -2.24%
106 | CCc1ncc(CN2C[C@@H]3CC[C@H]2CN(C(=O)C2CCC2)C3)cn1 | 4.96%
107 | O=S(=O)(c1cccc(F)c1)N1C[C@H]2CC[C@@H](C1)N(Cc1ccccc1)C2 | -3.03%
